The test has as its target Voltage-gated inwardly rectifying potassium channel KCNH2 (Homo sapiens) (UniProt Q12809). Nature of the test: hERG radioligand binding displacement, late-stage follow-up, counter-screen for OPRK1 antagonist project, biochemical, radiometric (AID 652075). As to conditions: CEREP, at 10 µM, hits give high values. Put shortly: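 Material – hERG radioligand binding · Control set – nonspecific binding with excess unlabelled ligand · Doses – 10 µM single dose · Read-out – percent inhibition of specific binding versus control, negatives denoting stimulation · Technique – radiometric measurement of bound radioligand · Probe or stimulus – radioligand, unlabelled ligand excess for nonspecific · Replication – duplicate measurements per compound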
For orientation: The hERG channel carries a current that helps repolarise heart muscle cells.

Active and inactive are the calls of the source.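 Rule for the calls: active = hERG binding inhibition of 50% or more, or stimulation of 50% or more, shown as inhibition of -50% or lower; inactive = the rest.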

Voltage-gated inwardly rectifying potassium channel KCNH2 (Homo sapiens), sequence (Q12809 whole entry, looked up): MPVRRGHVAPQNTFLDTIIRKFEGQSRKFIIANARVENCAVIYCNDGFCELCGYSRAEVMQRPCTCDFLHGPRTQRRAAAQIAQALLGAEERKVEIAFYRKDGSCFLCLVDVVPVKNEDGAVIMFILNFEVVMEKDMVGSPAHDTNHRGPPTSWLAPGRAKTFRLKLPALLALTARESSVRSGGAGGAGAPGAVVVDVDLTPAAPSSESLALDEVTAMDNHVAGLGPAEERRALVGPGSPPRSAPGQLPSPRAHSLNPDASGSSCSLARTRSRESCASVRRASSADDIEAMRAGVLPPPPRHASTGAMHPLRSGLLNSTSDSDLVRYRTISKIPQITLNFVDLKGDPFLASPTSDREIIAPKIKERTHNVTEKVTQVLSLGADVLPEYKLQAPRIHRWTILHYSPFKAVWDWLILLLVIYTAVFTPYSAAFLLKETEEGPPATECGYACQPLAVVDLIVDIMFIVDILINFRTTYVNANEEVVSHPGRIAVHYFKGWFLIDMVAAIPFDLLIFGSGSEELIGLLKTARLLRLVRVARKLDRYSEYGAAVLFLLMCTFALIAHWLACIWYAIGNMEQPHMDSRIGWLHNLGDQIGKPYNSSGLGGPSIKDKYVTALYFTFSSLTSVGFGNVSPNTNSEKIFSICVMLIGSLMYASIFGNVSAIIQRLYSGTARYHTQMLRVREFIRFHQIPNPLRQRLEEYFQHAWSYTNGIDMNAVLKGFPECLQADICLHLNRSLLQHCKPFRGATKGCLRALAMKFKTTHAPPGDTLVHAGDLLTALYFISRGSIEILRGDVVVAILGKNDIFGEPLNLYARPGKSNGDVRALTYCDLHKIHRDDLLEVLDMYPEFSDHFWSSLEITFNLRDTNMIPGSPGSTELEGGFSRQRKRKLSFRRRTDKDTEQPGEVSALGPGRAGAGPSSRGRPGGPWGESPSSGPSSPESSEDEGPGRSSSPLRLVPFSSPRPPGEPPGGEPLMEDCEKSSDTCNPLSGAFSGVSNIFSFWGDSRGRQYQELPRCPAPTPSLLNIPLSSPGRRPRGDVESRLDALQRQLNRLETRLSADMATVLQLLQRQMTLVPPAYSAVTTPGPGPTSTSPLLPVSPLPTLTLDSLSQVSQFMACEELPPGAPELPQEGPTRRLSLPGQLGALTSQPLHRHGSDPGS

For orientation: inhibition means how much of the control response was suppressed. For `COC(=O)c1cc(Br)cnc1N1CCC(NC2CCCCC2)C(O)C1` (stereo unspecified), the inhibition is 39.3% (inactive).

Values taken from PubChem BioAssay AID652075 (The Scripps Research Institute Molecular Screening Center, 2013).
